ChEMBL document CHEMBL1122485, “Antibacterially active substituted anilides of carboxylic and sulfonic acids” (1983)
Converted amounts (≈) assume the structure as drawn.

Experiments:
[1] = tested on: Lactiplantibacillus plantarum; assay: Activity at 10 ppm against Lactobacillus plantarum; x=Effective; format: functional, organism-based
Method in brief: (§1)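 Gram-positive panel on nutrient agar containing compound at 10, 1.0 and 0.1 ppm, duplicate plates. Six 15-µL drops per species, each holding 10⁷ vegetative cells (10⁶ for L. plantarum). Hexachlorophene and no-compound plates were run alongside. Plates were incubated 5 days at 30 °C and scored for growth. MIC was taken as the lowest level with no colonies on either plate.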

Staphylococcus aureus [2] = assay: Bacteriostatic activity against Staphylococcus aureus ATCC 6538 at 10 ppm concentration; + =Positive; format: functional, organism-based
Method in brief: (§2)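 S. aureus was inoculated at 10⁷/mL into 10 mL nutrient broth with 10 ppm compound. Those tubes were centrifuged (10000g, 10 min), resuspended in sterile diluent and streaked onto nutrient agar. Colonies after 48 h at 30 °C meant bacteriostatic; none meant bactericidal.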

Staphylococcus aureus [3] = assay: Minimum inhibitory concentration against staphylococcus aureus ATCC 6538; format: functional
Method in brief: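 Agar dilution: 1% stocks in 95% ethanol or water, serially diluted into nutrient agar (pH 6.8) to 1000, 100, 10 and 1 ppm. Plates were dried 30 min at 37 °C and spotted with ten drops of 24-h nutrient broth culture. Incubation was 48 h at 37 °C, in duplicate, with hexachlorophene as standard. MIC was the lowest level with no growth of any inoculum on either dish.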

Staphylococcus aureus [4] = assay: Activity at 10 ppm against Staphylococcus aureus ATCC 6538; x=Effective; format: functional, organism-based
Staphylococcus aureus [5] = assay: Bactericidal activity against Staphylococcus aureus ATCC 6538 at 10 ppm concentration; - = Negative; format: functional, organism-based; method in brief: as §2
Bacillus cereus [6] = assay: Activity at 10 ppm against Bacillus cereus NRRL 3711; d=A few resistant colonies grew; format: functional, organism-based; method in brief: as §1
Staphylococcus aureus [7] = assay: Bacteriostatic activity against Staphylococcus aureus ATCC 6538 at 10 ppm concentration; - = Negative; format: functional, organism-based; method in brief: as §2
Enterococcus faecalis [8] = assay: Activity at 10 ppm against Streptococcus faecalis; x=Effective; format: functional, organism-based; method in brief: as §1
Staphylococcus aureus [9] = assay: Bactericidal activity against Staphylococcus aureus ATCC 6538 at 10 ppm concentration; + =Positive; format: functional, organism-based; method in brief: as §2
Bacillus cereus [10] = assay: Activity at 10 ppm against Bacillus cereus NRRL 3711; x=Effective; format: functional, organism-based; method in brief: as §1
Bacillus cereus [11] = assay: Activity at 1 ppm against Bacillus cereus NRRL 3711; x=Effective; format: functional, organism-based; method in brief: as §1
[12] = tested on: Lactiplantibacillus plantarum; assay: Activity at 1 ppm against Lactobacillus plantarum; x=Effective; format: functional, organism-based; method in brief: as §1
Staphylococcus aureus [13] = assay: Bacteriostatic activity against Staphylococcus aureus ATCC 6538 at 1 ppm concentration; + =Positive; format: functional, organism-based
Enterococcus faecalis [14] = assay: Activity against Streptococcus faecalis; xe=S. faecalis was inhibited at 10 p.p.m. but not at 1 ppm; format: functional, organism-based; method in brief: as §1
Staphylococcus aureus [15] = assay: Activity at 1 ppm against Staphylococcus aureus ATCC 6538; x=Effective; format: functional, organism-based
Staphylococcus aureus [16] = assay: Bactericidal activity against Staphylococcus aureus ATCC 6538 at 1 ppm concentration; - = Negative; format: functional, organism-based
Staphylococcus aureus [17] = assay: Bactericidal activity against Staphylococcus aureus ATCC 6538 at 10 ppm concentration; -=Negative; format: functional, organism-based; method in brief: as §2
Bacillus cereus [18] = assay: Activity at 10 ppm against Bacillus cereus NRRL 3711;* = Effective; format: functional, organism-based; method in brief: as §1
[19] = tested on: Lactiplantibacillus plantarum; assay: Activity at 10 ppm against Lactobacillus plantarum;* = Effective; format: functional, organism-based; method in brief: as §1
Staphylococcus aureus [20] = assay: Activity at 10 ppm against Staphylococcus aureus ATCC 6538;* = Effective; format: functional, organism-based
Enterococcus faecalis [21] = assay: Activity at 1 ppm against Streptococcus faecalis; x=Effective; format: functional, organism-based; method in brief: as §1
Staphylococcus aureus [22] = assay: Bactericidal activity against Staphylococcus aureus ATCC 6538 at 1 ppm concentration; + =Positive; format: functional, organism-based
Staphylococcus aureus [23] = assay: Bacteriostatic activity against Staphylococcus aureus ATCC 6538 at 10 ppm concentration; x=Effective; format: functional, organism-based; method in brief: as §2
Staphylococcus aureus [24] = assay: Bactericidal activity against Staphylococcus aureus ATCC 6538 at >10 ppm concentration; - = Negative; format: functional, organism-based
Staphylococcus aureus [25] = assay: Bacteriostatic activity against Staphylococcus aureus ATCC 6538 at >10 ppm concentration; - = Negative; format: functional, organism-based

Row | SMILES | Activity [1] | Activity (Staphylococcus aureus [2]) | MIC (Staphylococcus aureus [3]) | Activity (Staphylococcus aureus [4]) | Activity (Staphylococcus aureus [5]) | Activity (Enterococcus faecalis [8]) | other results
1 | CCCCCCC(=O)Nc1cc(Cl)cc(Cl)c1 | Concentration effective | Negative | 1 µg/mL (≈ 3.65 µM) | Concentration effective | Negative | – | –
2 | CCCCCCCCC(=O)Nc1ccc(Cl)c([N+](=O)[O-])c1 | Concentration effective | Negative | 1 µg/mL (≈ 3.2 µM) | – | Negative | – | Activity (Bacillus cereus [6]): A few resistant colonies grew
3 | CCCc1ccc(S(=O)(=O)Nc2ccc(Cl)c(Cl)c2)cc1 | Concentration effective | – | 1 µg/mL (≈ 2.9 µM) | – | – | Concentration effective | Activity (Staphylococcus aureus [7]): Negative; Activity (Staphylococcus aureus [9]): Negative
4 | CCCCCCCC(=O)Nc1cc([N+](=O)[O-])ccc1O | Concentration effective | – | 1 µg/mL (≈ 3.57 µM) | Concentration effective | Negative | Concentration effective | Activity (Bacillus cereus [10]): Concentration effective; Activity (Staphylococcus aureus [2]; Bacteria): Negative
5 | C=C(CCCCCCC)C(=O)Nc1cc([N+](=O)[O-])ccc1O | – | – | 1 µg/mL (≈ 3.26 µM) | – | – | – | Activity (Bacillus cereus [11]): Concentration effective; Activity [12]: Concentration effective; Activity (Staphylococcus aureus [13]): Negative; Activity (Enterococcus faecalis [14]): Inhibited at 10ppm but not at 1ppm; Activity (Staphylococcus aureus [15]): Concentration effective; Activity (Staphylococcus aureus [16]): Negative
6 | C=C(CCCCCC)C(=O)Nc1cc([N+](=O)[O-])ccc1O | Concentration effective | Negative | 1 µg/mL (≈ 3.42 µM) | Concentration effective | Negative | Concentration effective | Activity (Bacillus cereus [10]): Concentration effective
7 | CCCCCCCC(=O)Nc1ccc(Cl)c(Cl)c1 | Concentration effective | Negative | 1 µg/mL (≈ 3.47 µM) | Concentration effective | – | – | Activity (Bacillus cereus [6]): A few resistant colonies grew; Activity (Staphylococcus aureus [17]): Negative
8 | CCCCCCCC(=O)Nc1cc(Cl)cc(Cl)c1 | – | Negative | 1 µg/mL (≈ 3.47 µM) | – | Negative | – | Activity (Bacillus cereus [18]): Concentration effective; Activity [19]: Concentration effective; Activity (Staphylococcus aureus [20]): Concentration effective
9 | C=C(CCCCCC)C(=O)Nc1cc(Cl)cc(Cl)c1 | Concentration effective | Negative | 1 µg/mL (≈ 3.33 µM) | Concentration effective | Negative | – | –
10 | C=C(CCCCCCCC)C(=O)Nc1cc([N+](=O)[O-])ccc1O | – | – | 1 µg/mL (≈ 3.12 µM) | – | – | – | Activity (Bacillus cereus [11]): Concentration effective; Activity [12]: Concentration effective; Activity (Staphylococcus aureus [13]): Positive; Activity (Enterococcus faecalis [21]): Concentration effective; Activity (Staphylococcus aureus [15]): Concentration effective; Activity (Staphylococcus aureus [22]): Positive
11 | CCCCc1ccc(S(=O)(=O)Nc2ccc(Cl)c([N+](=O)[O-])c2)cc1 | Concentration effective | – | 1 µg/mL (≈ 2.71 µM) | – | Negative | Concentration effective | Activity (Staphylococcus aureus [7]): Negative
12 | O=S(=O)(Nc1ccc(Cl)c(Cl)c1)c1ccc(Cl)c(Cl)c1 | Concentration effective | Negative | 1 µg/mL (≈ 2.69 µM) | Concentration effective | Negative | Concentration effective | Activity (Bacillus cereus [10]): Concentration effective
13 | O=[N+]([O-])c1cc(NS(=O)(=O)c2ccc(Cl)c(Cl)c2)ccc1Cl | Concentration effective | Negative | 1 µg/mL (≈ 2.62 µM) | – | Negative | Concentration effective | –
14 | CCCCCCCC(=O)Nc1ccc(Cl)c([N+](=O)[O-])c1 | Concentration effective | – | 1 µg/mL (≈ 3.35 µM) | – | Negative | – | Activity (Bacillus cereus [10]): Concentration effective; Activity (Staphylococcus aureus [7]): Negative
15 | CCCCCCCCCC(=O)Nc1cc([N+](=O)[O-])ccc1O | – | Negative | 1 µg/mL (≈ 3.24 µM) | – | Negative | – | Activity (Staphylococcus aureus [23]): Concentration effective
16 | CCCCc1ccc(S(=O)(=O)Nc2cc([N+](=O)[O-])ccc2O)cc1 | Concentration effective | Negative | 10 µg/mL (≈ 28.5 µM) | Concentration effective | Negative | – | Activity (Bacillus cereus [10]): Concentration effective
17 | CCCc1ccc(S(=O)(=O)Nc2cc(Cl)ccc2O)cc1 | Concentration effective | Negative | 1 µg/mL (≈ 3.07 µM) | Concentration effective | Negative | Concentration effective | Activity (Bacillus cereus [10]): Concentration effective
18 | O=S(=O)(Nc1cc(Cl)ccc1O)c1ccc(Cl)c(Cl)c1 | – | – | 10 µg/mL (≈ 28.4 µM) | – | – | – | –
19 | CCCCCCCCC(=O)Nc1cc(Cl)ccc1O | – | – | 1 µg/mL (≈ 3.52 µM) | – | – | – | Activity (Staphylococcus aureus [24]): Negative; Activity (Staphylococcus aureus [25]): Negative
20 | C=C(CCCCCCCC)C(=O)Nc1ccc(Cl)c([N+](=O)[O-])c1 | – | – | 1 µg/mL (≈ 2.95 µM) | – | – | – | –
21 | C=C(CCCCC)C(=O)Nc1cc(Cl)cc(Cl)c1 | Concentration effective | Negative | 1 µg/mL (≈ 3.49 µM) | Concentration effective | Negative | – | Activity (Bacillus cereus [6]): A few resistant colonies grew
